Results pooled from the literature.
Lines come from different studies, so protocols differ.
Observed: ABTS scavenging

| SMILES | assay | IC50 |
| --- | --- | --- |
| O=c1c(O[C@@H]2O[C@H](CO)[C@@H](O)[C@H](O)[C@H]2O)c(-c2ccc(O)c(O)c2)oc2cc(O)cc(O)c12 | absorbance | 6510 nM |
| O=C(Cc1c[nH]c2ccccc12)Nc1ccc(F)cc1F |  | 1310 nM |
| O=C(OC[C@H]1O[C@@H](OC(=O)c2cc(O)c(O)c(O)c2)[C@H](OC(=O)c2cc(O)c(O)c(O)c2)[C@@H](OC(=O)c2cc(O)c(O)c(O)c2)[C@@H]1O)c1cc(O)c(O)c(O)c1 | absorbance | 3590 nM |
| Cc1ccc(NC(=O)Cc2c[nH]c3ccccc23)cc1C |  | 1580 nM |
| COc1ccc(-c2nc3cc(Cl)ccc3[nH]2)cc1OCc1ccccc1 | absorbance | 1750 nM |
| Cc1cc(C(C)(C)C)c(O)c(C(C)(C)C)c1 |  | 6.99 µg/mL |
| COc1cc(-c2oc3cc(O)cc(O)c3c(=O)c2O[C@@H]2O[C@H](CO)[C@@H](O)[C@H](O)[C@H]2O)ccc1O | absorbance | 15300 nM |
| Cc1cc2nc(-c3ccccc3OCc3ccccc3)[nH]c2cc1C | absorbance | 1780 nM |
| O=C(O)c1cc(O)c(O)c(O)c1 | absorbance | 8190 nM |
| Fc1ccc2[nH]c(-c3ccccc3OCc3ccccc3)nc2c1 | absorbance | 1770 nM |
| CSc1cccc(NC(=O)Cc2c[nH]c3ccccc23)c1 |  | 1520 nM |
| O=C1O[C@H]([C@@H](O)CO)C(O)=C1O |  | 1.4 µg/mL |
| COc1ccc(-c2nc3cc([N+](=O)[O-])ccc3[nH]2)cc1OCc1ccccc1 | absorbance | 1760 nM |
| COc1cc(-c2oc3cc(O[C@@H]4O[C@H](CO)[C@@H](O)[C@H](O)[C@H]4O)cc(O)c3c(=O)c2O[C@@H]2O[C@H](CO)[C@@H](O)[C@H](O)[C@H]2O)ccc1O | absorbance | 41700 nM |
| O=C(Cc1c[nH]c2ccccc12)Nc1ccc(Cl)cc1 |  | 460 nM |
